Assay results as given in ChEMBL document CHEMBL4627371, “Discovery of novel heat shock protein (Hsp90) inhibitors based on luminespib with potent antitumor activity” (Bioorg Med Chem Lett, 2020).

Experiments:
[1] = target: T1, Heat shock protein HSP90 (Homo sapiens, UniProt P07900+P08238); experiment: Inhibition of HSP90 (unknown origin) assessed as HER2 degradation by cell-based assay
[2] = test system: A2780; experiment: Cytotoxicity against human A2780 cells assessed as cell growth inhibition; type: functional, cell-based
[3] = test system: HCT-116; experiment: Cytotoxicity against human HCT116 cells assessed as cell growth inhibition; type: functional, cell-based
[4] = target: T1, Heat shock protein HSP90; experiment: Inhibition of HSP90 ATPase activity (unknown origin); type: protein assay
[5] = Toxicity in BALB/c athymic nu/nu mouse xenografted with human NCI-H1975 cells assessed as mouse death at 200 mg/kg, iv administered once a week for 3 weeks; type: organism-based; details: in vivo, 504 h
Outline: (§1)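 Athymic BALB/c-nu/nude mice bearing NCI-H1975 human lung carcinoma xenografts, n = 6 per group. Compounds were given i.v. at 200 mg/kg once weekly for three weeks. Deaths and body weight loss were recorded. Tumor growth inhibition was calculated from mean treated versus mean control tumor volumes.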

[6] = test system: A2780; experiment: Antitumor activity against human A2780 cells xenografted in BALB/c nu/nu mouse assessed as tumor growth inhibition at 50 mg/kg, iv administered 3 times a week for 2 weeks starting from 5 to 6 days post tumor inoculation relative to control; type: functional; details: read-out: TGI
Outline: (§2)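 Human A2780 ovarian adenocarcinoma cells were cultured and implanted into BALB/c-nu/nude mice, n = 6 per group. Tumor size and volume were measured 5 or 6 days later. Compounds were suspended in 1% carboxymethyl cellulose and given intravenously. Deaths and body weight were monitored. Tumor growth inhibition = [1 − (mean treated tumor volume)/(mean control tumor volume)] × 100%.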

[7] = test system: NCI-H1975; experiment: Antitumor activity against human NCI-H1975 cells xenografted in BALB/c athymic nu/nu mouse assessed as tumor growth inhibition at 200 mg/kg, iv administered once a week for 3 weeks relative to control; type: functional; details: 504 h, read-out: TGI; outline: as §1
[8] = Toxicity in BALB/c nu/nu mouse xenografted with human A2780 cells assessed as effect on body weight at 50 mg/kg, iv administered 3 times a week for 2 weeks starting from 5 to 6 days post tumor inoculation; type: organism-based; details: in vivo; outline: as §2
[9] = Toxicity in BALB/c nu/nu mouse xenografted with human A2780 cells assessed as mouse death at 50 mg/kg, iv administered 3 times a week for 2 weeks starting from 5 to 6 days post tumor inoculation; type: organism-based; details: in vivo; outline: as §2
[10] = Toxicity in BALB/c athymic nu/nu mouse xenografted with human NCI-H1975 cells assessed as effect on body weight at 200 mg/kg, iv administered once a week for 3 weeks; type: organism-based; details: in vivo, 504 h; outline: as §1
[11] = Toxicity in BALB/c nu/nu mouse xenografted with human A2780 cells assessed as mouse death at 50 mg/kg, iv administered 3 times a week for 3 weeks starting from 5 to 6 days post tumor inoculation; type: organism-based; details: in vivo; outline: as §2
[12] = Toxicity in BALB/c nu/nu mouse xenografted with human A2780 cells assessed as effect on body weight at 50 mg/kg, iv administered 3 times a week for 3 weeks starting from 5 to 6 days post tumor inoculation; type: organism-based; details: in vivo; outline: as §2
[13] = test system: A2780; experiment: Antitumor activity against human A2780 cells xenografted in BALB/c nu/nu mouse assessed as tumor growth inhibition at 50 mg/kg, iv administered 3 times a week for 3 weeks starting from 5 to 6 days post tumor inoculation relative to control; type: functional; details: read-out: TGI; outline: as §2

SMILES | IC50 [1] [µM] | IC50 [2] [nM] | IC50 [3] [nM] | IC50 [4] [µM] | other results
CCNC(=O)c1noc(-c2cc(C(C)C)c(O)cc2O)c1-c1ccn(C)n1 | 0.016 | 12 | 16 | 0.522 | –
CCNC(=O)c1noc(-c2cc(C(C)C)c(O)cc2O)c1-c1cc(COS(C)(=O)=O)no1 | – | – | 400 | 0.476 | –
CCNC(=O)c1noc(-c2cc(C(C)C)c(O)cc2O)c1-c1cn[nH]c1 | 0.013 | 38 | 43 | 0.469 | Activity [5]: Non-Toxic; inhibition in vivo at 50 mg/kg [6]: 47.6%; inhibition in vivo at 200 mg/kg [7]: 55.4%; Activity [8]: Non-Toxic; Activity [9]: Non-Toxic; Activity [10]: Non-Toxic
CCNC(=O)c1noc(-c2cc(C(C)C)c(O)cc2O)c1-c1cc(CN(C)C)no1 | 0.033 | 31 | 92 | 0.49 | –
CCNCc1cc(-c2c(C(=O)NCC)noc2-c2cc(C(C)C)c(O)cc2O)on1 | 0.023 | 45 | 45 | 0.475 | inhibition in vivo at 50 mg/kg [6]: 40.3%; Activity [8]: Non-Toxic; Activity [9]: Non-Toxic
C=CCNCc1cc(-c2c(C(=O)NCC)noc2-c2cc(C(C)C)c(O)cc2O)on1 | 0.067 | – | – | 0.435 | –
CCNC(=O)c1noc(-c2cc(C(C)C)c(O)cc2O)c1-c1cc(CC#N)no1 | – | – | 79 | 0.47 | –
CCNC(=O)c1noc(-c2cc(C(C)C)c(O)cc2O)c1-c1cc(CN2CCCC2)no1 | 0.038 | 55 | 51 | 0.686 | –
CCNC(=O)c1noc(-c2cc(C(C)C)c(O)cc2O)c1-c1cc(CNC(=O)CC)no1 | 0.05 | – | 78 | 0.382 | –
CCNC(=O)c1noc(-c2cc(C(C)C)c(O)cc2O)c1-c1cc(CO)no1 | 0.042 | 5 | 13 | 0.279 | Activity [11]: Non-Toxic; Activity [5]: Non-Toxic; Activity [12]: Non-Toxic; inhibition in vivo at 200 mg/kg [7]: 50.9%; inhibition in vivo at 50 mg/kg [13]: 47%; Activity [10]: Non-Toxic
CCNC(=O)c1noc(-c2cc(C(C)C)c(O)cc2O)c1-c1cc(CN)no1 | 0.171 | – | 84 | 0.674 | –
CCNC(=O)c1noc(-c2cc(C(C)C)c(O)cc2O)c1-c1cc(CN(CC)CC)no1 | 0.052 | 78 | 38 | 0.468 | inhibition in vivo at 50 mg/kg [6]: 12.8%; Activity [8]: Non-Toxic; Activity [9]: Non-Toxic
CCCNCc1cc(-c2c(C(=O)NCC)noc2-c2cc(C(C)C)c(O)cc2O)on1 | 0.024 | – | 117 | 0.465 | –
CCNC(=O)c1noc(-c2cc(C(C)C)c(O)cc2O)c1-c1cc(COCC(=O)O)no1 | – | – | – | 1.28 | –
CCNC(=O)c1noc(-c2cc(C(C)C)c(O)cc2O)c1-c1cc(CF)no1 | 0.027 | 28 | 63 | 0.41 | –
CCNC(=O)c1noc(-c2cc(C(C)C)c(O)cc2O)c1-c1cc(C(=O)OCC)no1 | – | 9000 | – | 0.447 | –
CCNC(=O)c1noc(-c2cc(C(C)C)c(O)cc2O)c1-c1cc(COCC(=O)OC)no1 | – | – | 262 | 0.443 | –
CCNC(=O)c1noc(-c2cc(C(C)C)c(O)cc2O)c1-c1cnn(CC)c1 | 0.013 | 30 | 26 | 0.532 | –
CCNC(=O)c1noc(-c2cc(C(C)C)c(O)cc2O)c1-c1cc(CN2CCOCC2)no1 | 0.05 | – | 28 | 0.595 | –
CCNC(=O)c1noc(-c2cc(C(C)C)c(O)cc2O)c1-c1ccn(CC)n1 | 0.012 | 13 | 25 | 0.553 | –

SMILES | IC50 [1] [µM] | IC50 [2] [nM] | IC50 [3] [nM] | IC50 [4] [µM] | other results
CCNC(=O)c1noc(-c2cc(C(C)C)c(O)cc2O)c1-c1cnn(C(C)C)c1 | 0.019 | 21 | 21 | 0.542 | –
CCNC(=O)c1noc(-c2cc(C(C)C)c(O)cc2O)c1-c1cc(CNC)no1 | – | – | 164 | 0.436 | –
CCNC(=O)c1noc(-c2cc(C(C)C)c(O)cc2O)c1-c1cc(C(N)=O)no1 | 0.052 | 15 | 79 | 0.657 | –
CCNC(=O)c1noc(-c2cc(C(C)C)c(O)cc2O)c1-c1cc(COCC(N)=O)no1 | 0.05 | – | 97 | 0.452 | –
CCNC(=O)c1noc(-c2cc(C(C)C)c(O)cc2O)c1-c1cc(CNCCO)no1 | – | – | 111 | 0.975 | –
CCNC(=O)c1noc(-c2cc(C(C)C)c(O)cc2O)c1-c1cc(C(=O)N2CCOCC2)no1 | 0.052 | 85 | 60 | 0.583 | –
CCNC(=O)c1noc(-c2cc(C(C)C)c(O)cc2O)c1-c1cc(CNC(C)C)no1 | 0.018 | 38 | 109 | 0.521 | –
CCCn1ccc(-c2c(C(=O)NCC)noc2-c2cc(C(C)C)c(O)cc2O)n1 | 0.024 | 27 | 49 | 0.584 | –
CCNC(=O)c1noc(-c2cc(C(C)C)c(O)cc2O)c1-c1cc(CN2CCSCC2)no1 | 0.038 | 64 | 67 | 0.44 | –
CCNC(=O)c1noc(-c2cc(C(C)C)c(O)cc2O)c1-c1cc(CN2CCCCC2)no1 | 0.062 | 62 | 93 | 0.752 | –
CCNC(=O)c1noc(-c2cc(C(C)C)c(O)cc2O)c1-c1cc(C(=O)NC)no1 | 0.024 | 100 | 124 | 0.489 | –
CCNC(=O)c1noc(-c2cc(C(C)C)c(O)cc2O)c1-c1cc(C(=O)O)no1 | – | 20000 | – | 1.87 | –
CCNC(=O)c1noc(-c2cc(C(C)C)c(O)cc2O)c1-c1cc(CN2CCN(C)CC2)no1 | – | – | 340 | 0.572 | –
CCNC(=O)c1noc(-c2cc(C(C)C)c(O)cc2O)c1-c1ccn(C(C)C)n1 | 0.014 | 45 | 19 | 0.543 | inhibition in vivo at 50 mg/kg [6]: 49.8%; Activity [8]: Non-Toxic; Activity [9]: Non-Toxic
CCCN(CCC)Cc1cc(-c2c(C(=O)NCC)noc2-c2cc(C(C)C)c(O)cc2O)on1 | 0.117 | – | 183 | 0.413 | –
CCNC(=O)c1noc(-c2cc(C(C)C)c(O)cc2O)c1-c1cnn(C)c1 | 0.019 | 20 | 41 | 0.482 | –
CCNC(=O)c1noc(-c2cc(C(C)C)c(O)cc2O)c1-c1cc(CNC(C)=O)no1 | 0.071 | – | 167 | 0.5 | –
CCNC(=O)c1noc(-c2cc(C(C)C)c(O)cc2O)c1-c1cc[nH]n1 | 0.045 | 33 | 36 | 0.524 | inhibition in vivo at 50 mg/kg [6]: 46.4%; Activity [8]: Non-Toxic; Activity [9]: Non-Toxic
CCNC(=O)c1cc(-c2c(C(=O)NCC)noc2-c2cc(C(C)C)c(O)cc2O)on1 | 0.028 | 43 | 14 | 0.284 | Activity [11]: Non-Toxic; Activity [5]: Non-Toxic; Activity [12]: Non-Toxic; inhibition in vivo at 200 mg/kg [7]: 44%; inhibition in vivo at 50 mg/kg [13]: 52%; Activity [10]: Non-Toxic
CCNC(=O)c1noc(-c2cc(C(C)C)c(O)cc2O)c1-c1cc(C(=O)N2CCSCC2)no1 | – | 207 | – | 0.566 | –
